Activity calls are given as the source filed them. The calls are words filed in the database; no cut-off is given here.
Columns and labels:
U-87 MG [1] = assay: Antiproliferative activity against human U-87 MG cells assessed as inhibition of cell proliferation incubated for 72 hrs by CellTiter-Glo luminescent assay; type: functional, cell-based, U-87MG ATCC
In short: (§1)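 A549 in RPMI 1640 and U-87MG in DMEM, each with 10% FCS and 1% glutamine, at 37 °C and 5% CO₂. Cells seeded at 3000/well, dosed the next day, treated 72 h. Viability read by CellTiter-Glo luminescence with DMSO-treated cells set to 100%. IC50 taken from survival curves over three independent experiments.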

A549 = assay: Antiproliferative activity against human A549 cells assessed as inhibition of cell proliferation incubated for 72 hrs by CellTiter-Glo luminescent assay; type: functional, cell-based; details: A549, 72 h; in short: as §1
[2] = biological target: T1, Oxysterol-binding protein 1 (Homo sapiens, UniProt P22059); assay: Inhibition of human C-terminal 6-His tagged OSBP ORD domain (401 to 807 residues) expressed in baculovirus-infected Sf9 cells assessed as reduction in DHE transfer from liposome (Le mimicking ER) to liposome (Lg mimicking golgi) with compound by FRET assay
T1 sequence (P22059 whole entry): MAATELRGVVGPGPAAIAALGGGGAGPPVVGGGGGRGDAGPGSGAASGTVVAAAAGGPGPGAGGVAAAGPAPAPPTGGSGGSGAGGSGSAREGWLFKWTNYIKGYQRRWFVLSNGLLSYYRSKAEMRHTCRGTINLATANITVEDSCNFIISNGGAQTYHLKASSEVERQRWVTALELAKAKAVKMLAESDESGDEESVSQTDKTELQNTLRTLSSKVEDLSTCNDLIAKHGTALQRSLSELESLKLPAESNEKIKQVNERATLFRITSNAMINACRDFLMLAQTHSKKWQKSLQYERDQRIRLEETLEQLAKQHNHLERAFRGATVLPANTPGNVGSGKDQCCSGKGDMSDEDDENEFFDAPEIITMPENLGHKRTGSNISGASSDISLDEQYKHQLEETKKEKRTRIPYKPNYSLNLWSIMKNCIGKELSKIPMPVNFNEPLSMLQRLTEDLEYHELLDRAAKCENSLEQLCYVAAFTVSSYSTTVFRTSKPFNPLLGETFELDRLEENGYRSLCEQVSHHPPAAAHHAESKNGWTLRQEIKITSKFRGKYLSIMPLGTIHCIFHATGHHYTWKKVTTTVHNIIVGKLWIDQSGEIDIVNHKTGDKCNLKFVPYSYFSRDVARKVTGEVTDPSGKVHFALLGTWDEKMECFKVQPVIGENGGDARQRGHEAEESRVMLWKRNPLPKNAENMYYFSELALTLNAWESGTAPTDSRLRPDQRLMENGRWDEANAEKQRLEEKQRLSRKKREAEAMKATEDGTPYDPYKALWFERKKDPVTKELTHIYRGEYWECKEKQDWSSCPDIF
In short: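 Purified human OSBP ORD (401-807, C-terminal 6×His) from baculovirus-infected Sf9 cells, used in a DHE sterol transfer fluorescence assay. Signal corrected for compound fluorescence. Kinetics fitted linearly or by ΔF = ΔFmax(1 − e^−kt) to give apparent k, which was plotted against compound concentration. Ki from a quadratic (tight binders) or hyperbolic equation, three independent experiments.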

U-87 MG [3] = assay: Induction of autophagy in human U-87 MG cells assessed as decrease in P62 expression at 0.05 to 1 uM incubated for 48 hrs by Western blot analysis; type: functional, cell-based; details: U-87MG ATCC
In short: (§2)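 U-87 MG cells cultured two days, then exposed 48 h to increasing doses. Lysed in RIPA with protease inhibitors; 5 µg protein run on 4-20% SDS gels and transferred to PVDF. Probed for phospho/total AKT, S6, S6K, P62 and LC3, detected by ECL. Band intensities normalized to β-actin.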

mTORC1 (Homo sapiens) [4] = biological target: T2, mTORC1 (Homo sapiens) (UniProt P42345+Q8N122+Q9BVC4); assay: Inhibition of mTORC1 signalling in human U-87 MG cells assessed as decrease in S6K phosphorylation at T389 residue at 0.05 to 1 uM incubated for 48 hrs by Western blot analysis; type: cell-based; in short: as §2
[5] = Metabolic stability in mouse plasma assessed as compound remaining at 5 uM and measured after 120 mins by UPLC-MS/MS analysis; type: ADME, cell-free; details: read-out: Stability
In short: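 Male mouse plasma at 37 °C with compound added from a 5 µM solution […]. Sampled at 0, 15, 30, 45, 60 and 120 min, quenched with acetonitrile and read by LC-MS/MS (MRM) in duplicate. Procaine positive control. Remaining % and t1/2 derived from MRM area relative to t = 0.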

[6] = Metabolic stability in mouse liver microsomes assessed as compound remaining at 2.5 uM and measured after 45 mins in presence of NADPH by LC-MS/MS analysis; type: ADME, Microsome; details: read-out: Stability
[7] = biological target: T3, Oxysterol-binding protein 1 (Homo sapiens) (UniProt P22059); assay: Inhibition of human OSBP in human hTERT-RPE1 cells assessed as increase in OSBP recruitment at TGN and measured after 4 hrs by confocal microscopy; type: cell-based
T3 sequence (whole entry): T1 sequence (P22059 whole entry)

[8] = Metabolic stability in mouse liver microsomes assessed as intrinsic clearance at 2.5 uM and measured upto 45 mins in presence of NADPH by LC-MS/MS analysis; type: ADME, Microsome; details: read-out: CLH
[9] = biological target: T3, Oxysterol-binding protein 1 (Homo sapiens); assay: Inhibition of human OSBP in human hTERT-RPE1 cells co-transfected with GFP-P4MSidM and TagBFP-betaGalT1 assessed as half life for inhibition of PI4P transfer by OBSP by immunofluorescence analysis; type: cell-based
In short: (§3)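 hTERT-RPE-1 cells electroporated with GFP-P4M^SidM (PI4P probe) and TagBFP-βGalT1, plated 18-24 h. Timelapse confocal imaging at 37 °C after compound addition, with P4M-GFP intensity at the TGN tracked over time and compared before and 50 min after addition. Mean of 4 to 6 independent experiments ± SEM.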

[10] = Drug uptake in human hTERT-RPE1 cells assessed as drug co-localization with OSBP perinuclear region of cell incubated for 30 mins by immunofluorescence analysis; type: ADME, cell-based; details: tert-rpe1, 0.5 h
In short: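 hTERT-RPE-1 cells incubated 30 min with compound, then fixed (4% paraformaldehyde, 0.1% glutaraldehyde, 10 min), quenched with 50 mM NH₄Cl and permeabilized in saponin 0.05%/BSA 0.2%. Immunolabeled for OSBP and TGN-46. Compound imaged directly by UV-adapted widefield fluorescence (excitation 330, emission 410 nm).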

[11] = Metabolic stability in mouse liver microsomes assessed as compound remaining at 2.5 uM and measured after 45 mins in absence of NADPH by LC-MS/MS analysis; type: ADME, Microsome; details: read-out: Stability
[12] = biological target: T3, Oxysterol-binding protein 1 (Homo sapiens); assay: Inhibition of human OSBP in human hTERT-RPE1 cells assessed as increase in OSBP recruitment at TGN and measured after 10 mins by confocal microscopy; type: cell-based
U-87 MG [13] = assay: Induction of autophagy in human U-87 MG cells assessed as decrease in LC3I expression at 0.05 to 1 uM incubated for 48 hrs by Western blot analysis; type: functional, cell-based; details: U-87MG ATCC; in short: as §2
mTORC1 (Homo sapiens) [14] = biological target: T2, mTORC1 (Homo sapiens); assay: Inhibition of mTORC1 signalling in human U-87 MG cells assessed as decrease in S6 phosphorylation at S240/244 residue at 0.05 to 1 uM incubated for 48 hrs by Western blot analysis; type: cell-based; in short: as §2
mTORC2 (Homo sapiens) = mTORC2 (Homo sapiens) (UniProt P42345+Q6R327+Q9BVC4+Q9BPZ7); assay: Inhibition of mTORC2 signalling in human U-87 MG cells assessed as decrease in AKT phosphorylation at S473 residue at 0.05 to 1 uM incubated for 48 hrs by Western blot analysis; type: cell-based; in short: as §2
U-87 MG [15] = assay: Induction of autophagy in human U-87 MG cells assessed as increase in LC3II expression at 0.05 to 1 uM incubated for 48 hrs by Western blot analysis; type: functional, cell-based; details: U-87MG ATCC; in short: as §2
[16] = biological target: T3, Oxysterol-binding protein 1 (Homo sapiens); assay: Inhibition of human OSBP in human hTERT-RPE1 cells co-transfected with GFP-P4MSidM and TagBFP-betaGalT1 assessed as increase in PI4P at TGN by measuring GFP-P4M fluorescence and measured after 50 mins by immunofluorescence analysis; type: cell-based; in short: as §3

Structure (SMILES)	IC50 (U-87 MG [1]) [nM]	IC50 (A549) [nM]	Ki [2] [nM]	further results
COc1cc(/C=C/c2cc(O)c3c(c2)OC(C)(C)CC3)cc2c1O[C@]1(C)C[C@@H](O)[C@@H](O)C(C)(C)[C@H]1C2	336	1100	16	
COc1cc(/C=C/c2cc(O)c3c(c2)OC(C)(C)CC3)cc2c1O[C@]1(C)C[C@@H](O)[C@@H](OC=O)C(C)(C)[C@H]1C2	500	2150	829	
COc1cc(/C=C/c2cc(O)c(CC=C(C)C)c(O)c2)cc2c1O[C@@]1(C)[C@H](C2)C(C)(C)[C@H](O)C[C@@H]1O	510	1120	254	
CC(C)=CCC/C(C)=C/Cc1cc(/C=C/c2cc(O)c(CC=C(C)C)c(O)c2)cc(O)c1O [MAPPAIN]	7000	> 10000	3000	
COc1cc(/C=C/c2cc(O)c(CC=C(C)C)c(O)c2)cc2c1O[C@]1(C)C[C@@H](O)[C@@H](O)C(C)(C)[C@H]1C2 [SCHWEINFURTHIN E]	22	397	< 1	
COc1cc(CCc2cc(O)c3c(c2)OC(C)(C)CC3)cc2c1O[C@]1(C)CC[C@@H](OC=O)C(C)(C)[C@H]1C2	1480	> 10000	3700	
COc1cc(/C=C/c2cc(O)c3c(c2)OC(C)(C)C(O)C3)cc2c1O[C@]1(C)C[C@@H](O)[C@@H](O)C(C)(C)[C@H]1C2 (some centres undefined) [SCHWEINFURTHIN H]	656	1790	401	
C=CCc1c(/C=C/c2cc(O)c(CC=C(C)C)c(O)c2)cc2c(c1O)O[C@]1(C)CC[C@@H](O)C(C)(C)[C@H]1C2	457	2860	119	
COc1cc(/C=C/c2cc(O)c(CC=C(C)C)c(O)c2)cc2c1O[C@]1(C)CC[C@@H](O)C(C)(C)[C@H]1C2 [SCHWEINFURTHIN F]	98	605	6	
COc1cc(/C=C/c2cc(O)c3c(c2)OC(C)(C)CC3)cc2c1O[C@]1(C)CC[C@@H](O)C(C)(C)[C@H]1C2	478	2530	64	
CC1(C)CCc2c(O)cc(CCc3cc(O)c4c(c3)C[C@@H]3C(C)(C)[C@H](O)CC[C@@]3(C)O4)cc2O1	77	3910	< 1	
CC(C)=CCc1c(O)cc(/C=C/c2cc(O)c3c(c2)C[C@@H]2C(C)(C)[C@H](O)CC[C@@]2(C)O3)cc1O [SCHWEINFURTHIN G]	8	359	< 1	Activity (U-87 MG [3]): Dose-Dependent Effect; inhibition (mTORC1 (Homo sapiens) [4]): Dose-Dependent Effect; remaining at 2 h, 5 µM [5]: 100%; remaining at 0.75 h, 2.5 µM [6]: 23%; inhibition [7]: inactive; microsomal CLint at 2.5 µM [8]: 90 µL/min/mg; T1/2 [9]: 10 min; Drug uptake [10]: Active; remaining at 0.75 h, 2.5 µM [11]: 100%; inhibition [12]: Active; Activity (U-87 MG [13]): Dose-Dependent Effect; inhibition (mTORC1 (Homo sapiens) [14]): Dose-Dependent Effect; inhibition (mTORC2 (Homo sapiens)): Dose-Dependent Effect; Activity (U-87 MG [15]): Dose-Dependent Effect; inhibition [16]: Active
C=CCOc1cc(/C=C/c2cc(O)c(CC=C(C)C)c(O)c2)cc2c1O[C@]1(C)CC[C@@H](O)C(C)(C)[C@H]1C2	420	5000	31	
CC1(C)CCc2c(O)cc(/C=C/c3cc(O)c4c(c3)C[C@@H]3C(C)(C)[C@H](O)CC[C@@]3(C)O4)cc2O1	9.4	647	< 1	remaining at 2 h, 5 µM [5]: 100%; remaining at 0.75 h, 2.5 µM [6]: 48.6%; microsomal CLint at 2.5 µM [8]: 32 µL/min/mg; remaining at 0.75 h, 2.5 µM [11]: 100%
COc1cc(CCc2cc(O)c3c(c2)OC(C)(C)CC3)cc2c1O[C@]1(C)CC[C@@H](O)C(C)(C)[C@H]1C2	3850	> 10000	46	
CC1(C)CCc2c(O)cc(CCc3cc(O)c4c(c3)C[C@@H]3C(C)(C)[C@H](OC=O)CC[C@@]3(C)O4)cc2O1	67	3040	3220	
C#CCOc1cc(/C=C/c2cc(O)c(CC=C(C)C)c(O)c2)cc2c1O[C@]1(C)CC[C@@H](O)C(C)(C)[C@H]1C2	286	3900	43	
CC(C)=CCc1c(O)cc(/C=C/c2cc(O)c3c(c2)C[C@@H]2C(C)(C)[C@H](O)[C@H](O)C[C@@]2(C)O3)cc1O [VEDELIANIN]	15	966	< 1	
CC(C)=CCc1c(O)cc(/C=C/c2cc3c(c4c2C=CCO4)O[C@]2(C)CC[C@@H](O)C(C)(C)[C@H]2C3)cc1O	481	> 10000	37	
COc1cc(/C=C/c2cc(O)c3c(c2)OC(C)(C)CC3)cc2c1O[C@]1(C)CC[C@@H](OC=O)C(C)(C)[C@H]1C2	380	2420	523	
